Test results: ChEMBL document CHEMBL3994613, “Diaryltriazenes as antibacterial agents against methicillin resistant Staphylococcus aureus (MRSA) and Mycobacterium smegmatis” (Eur J Med Chem, 2017)
≈ marks a conversion by molar mass, not a printed value.

Tests used:
[1] = tested on: Staphylococcus aureus; test: Antibacterial activity against methicillin-resistant Staphylococcus aureus USA300 after 18 to 20 hrs by microdilution method; assay type: functional
Summary of the method: (§1)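 EUCAST broth microdilution in LB broth. Inoculum prepared by direct colony suspension from 20–24 h LB agar (E. coli DH10β) or 5% sheep blood BHI agar (MRSA USA300) growth. Final inoculum 2×10^4 CFU/mL, 18–20 h aerobic at 37 °C, growth read on a plate reader, at least duplicate.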

[2] = tested on: Saccharomyces cerevisiae; test: Antibacterial activity against Saccharomyces cerevisiae after 18 to 20 hrs by microdilution method
Summary of the method: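 Microdilution in YEP broth against wild-type yeast grown on YEP agar. Final inoculum 1×10^5 CFU/mL. Read after 18–20 h aerobic incubation at 30 °C on plate reader, at least one duplicate.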

[3] = tested on: Mycolicibacterium smegmatis; test: Antimycobacterial activity against Mycobacterium smegmatis MC2 155 after 94 to 98 hrs by microdilution method; assay type: functional; conditions: str. MC2 155
Summary of the method: (§2)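 Microdilution in TSB broth. Inoculum from colonies grown 96 h on TSA, final 1×10^5 CFU/mL, aerobic 94–98 h at 37 °C, growth read on a plate reader, at least duplicate.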

[4] = tested on: Escherichia coli; test: Antibacterial activity against Escherichia coli DH10beta harboring pHuLUC3 after 18 to 20 hrs by microdilution method; assay type: functional; summary of the method: as §1
[5] = tested on: Escherichia coli; test: Bactericidal activity against Escherichia coli DH10beta harboring pHuLUC3 after 18 to 20 hrs by microdilution method; assay type: functional; summary of the method: as §1
[6] = tested on: Mycolicibacterium smegmatis; test: Bactericidal activity against Mycobacterium smegmatis MC2 155 after 96 hrs by microdilution method; assay type: functional; conditions: str. MC2 155, 96 h; summary of the method: as §2
[7] = tested on: Staphylococcus aureus; test: Bactericidal activity against methicillin-resistant Staphylococcus aureus USA300 after 18 to 20 hrs by microdilution method; assay type: functional; summary of the method: as §1
[8] = tested on: Staphylococcus aureus; test: Antibacterial activity against methicillin-resistant Staphylococcus aureus USA300 by broth microdilution method

| Structure (SMILES) | MIC [1] [µg/mL] | MIC [2] [µg/mL] | MIC [3] [µg/mL] | MIC [4] [µg/mL] | MBC [5] [µg/mL] | MBC [6] [µg/mL] | MBC [7] [µg/mL] | MIC [8] [µg/mL] |
| --- | --- | --- | --- | --- | --- | --- | --- | --- |
| O=C(c1cccnc1)N(/N=N/c1ccc([N+](=O)[O-])cc1Cl)c1ccc([N+](=O)[O-])cc1Cl | 32 (≈ 69.4 µM) | > 128 | 64 (≈ 139 µM) | 32 (≈ 69.4 µM) | 32 (≈ 69.4 µM) | 128 (≈ 278 µM) | 32 (≈ 69.4 µM) | – |
| CC[C@H]1OC(=O)[C@H](C)[C@@H](O[C@H]2C[C@@](C)(OC)[C@@H](O)[C@H](C)O2)[C@H](C)[C@@H](O[C@@H]2O[C@H](C)C[C@H](N(C)C)[C@H]2O)[C@](C)(O)C[C@@H](C)C(=O)[C@H](C)[C@@H](O)[C@]1(C)O [ERYTHROMYCIN] | – | – | – | – | – | – | – | 8 to 64 (≈ 10.9 to 87.2 µM) |
| O=C(N[C@H](CO)[C@H](O)c1ccc([N+](=O)[O-])cc1)C(Cl)Cl [CHLORAMPHENICOL] | – | – | – | – | – | – | – | 4 to 32 (≈ 12.4 to 99 µM) |
| O=C(c1cccnc1)N(/N=N/c1ccc([N+](=O)[O-])cc1F)c1ccc([N+](=O)[O-])cc1F | 64 (≈ 149 µM) | > 128 | > 128 | 128 (≈ 299 µM) | > 128 | – | 64 (≈ 149 µM) | – |
| CC(=O)NC[C@H]1CN(c2ccc(N3CCOCC3)c(F)c2)C(=O)O1 [LINEZOLID] | – | – | – | – | – | – | – | 2 to 4 (≈ 5.93 to 11.9 µM) |
| O=C(O)c1cn(C2CC2)c2cc(N3CCNCC3)c(F)cc2c1=O [CIPROFLOXACIN] | – | – | – | – | – | – | – | 0.125 to 64 (≈ 0.377 to 193 µM) |
| CCC[C@@H]1C[C@@H](C(=O)N[C@@H]([C@H]2O[C@H](SC)[C@H](O)[C@@H](O)[C@H]2O)[C@H](C)Cl)N(C)C1 [CLINDAMYCIN] | – | – | – | – | – | – | – | 0.125 to 64 (≈ 0.294 to 151 µM) |
| NC[C@H]1O[C@H](O[C@H]2[C@H](O)[C@@H](O[C@H]3O[C@H](CO)[C@@H](O)[C@H](N)[C@H]3O)[C@H](N)C[C@@H]2N)[C@H](O)[C@@H](O)[C@@H]1O [KANAMYCIN] | – | – | – | – | – | – | – | > 64 |
| O=C(c1ccccc1C(F)(F)F)N(/N=N/c1ccc([N+](=O)[O-])cc1Cl)c1ccc([N+](=O)[O-])cc1Cl | > 128 | > 128 | > 128 | 64 (≈ 121 µM) | 128 (≈ 242 µM) | – | – | – |
| O=C(c1cccnc1)N(/N=N/c1ccc([N+](=O)[O-])cc1)c1ccc([N+](=O)[O-])cc1 | 64 (≈ 163 µM) | > 128 | > 128 | 8 (≈ 20.4 µM) | 16 (≈ 40.8 µM) | – | 128 (≈ 326 µM) | – |
| Clc1ccc(Cl)c(/N=N/Nc2cc(Cl)ccc2Cl)c1 | > 128 | > 128 | > 128 | > 128 | – | – | – | – |
| Ic1ccccc1/N=N/Nc1ccccc1I | > 128 | > 128 | > 128 | > 128 | – | – | – | – |
| O=C(c1ccncc1)N(/N=N/c1ccc([N+](=O)[O-])cc1Cl)c1ccc([N+](=O)[O-])cc1Cl | 16 (≈ 34.7 µM) | > 128 | 128 (≈ 278 µM) | 16 (≈ 34.7 µM) | 16 (≈ 34.7 µM) | > 128 | 16 (≈ 34.7 µM) | – |
| O=C(c1ccncc1)N(/N=N/c1ccc([N+](=O)[O-])c(C(F)(F)F)c1)c1ccc([N+](=O)[O-])c(C(F)(F)F)c1 | 2 (≈ 3.79 µM) | > 128 | 64 (≈ 121 µM) | 32 (≈ 60.6 µM) | 32 (≈ 60.6 µM) | > 128 | 2 (≈ 3.79 µM) | – |
| O=C(c1ccccc1C(F)(F)F)N(/N=N/c1ccc([N+](=O)[O-])cc1Br)c1ccc([N+](=O)[O-])cc1Br | > 128 | > 128 | > 128 | 64 (≈ 104 µM) | 64 (≈ 104 µM) | – | – | – |
| O=C(CCl)N(/N=N/c1ccc([N+](=O)[O-])cc1Br)c1ccc([N+](=O)[O-])cc1Br | > 128 | > 128 | > 128 | 64 (≈ 123 µM) | 128 (≈ 245 µM) | – | – | – |
| COc1c(N2CCNC(C)C2)c(F)cc2c(=O)c(C(=O)O)cn(C3CC3)c12 (stereo not given) [GATIFLOXACIN] | – | – | – | – | – | – | – | 0.5 to 4 (≈ 1.33 to 10.7 µM) |
| O=C(c1cccc(C(F)(F)F)c1)N(/N=N/c1ccc([N+](=O)[O-])cc1Cl)c1ccc([N+](=O)[O-])cc1Cl | 8 (≈ 15.1 µM) | > 128 | 32 (≈ 60.6 µM) | 32 (≈ 60.6 µM) | 64 (≈ 121 µM) | > 128 | 8 (≈ 15.1 µM) | – |
| O=C(c1ccccc1C(F)(F)F)N(/N=N/c1ccc([N+](=O)[O-])cc1C(F)(F)F)c1ccc([N+](=O)[O-])cc1C(F)(F)F | > 128 | > 128 | > 128 | 128 (≈ 215 µM) | 128 (≈ 215 µM) | – | – | – |
